Test results: ChEMBL document CHEMBL1122662, “3-Hydroxy-alpha-methyltyrosine progenitors: synthesis and evaluation of some (2-oxo-1,3-dioxol-4-yl)methyl esters” (J Med Chem, 1984)

Tests used:
[1] = Systemic availability with respect to methyldopa was determined; format: ADME
Outline: (§1)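 Randomized cross-over in four male beagles fasted overnight and 6 h postdose, water ad libitum. Single oral doses equal to 200 mg methyldopa; 100 mg methyldopa iv as reference. Jugular blood through 10 h. Plasma deproteinized with HClO4, internal standard ethyldopa, analyzed by C-18 HPLC with amperometric detection. AUC by trapezoids plus terminal extrapolation. Systemic availability relative to iv by Kwan-Till, constant nonrenal clearance; mean ± SD.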

[2] = Compound was evaluated for its renal clearance after oral administration (200 mg) to Beagle dogs; format: ADME, organism-based, Canis lupus familiaris; settings: dog, in vivo, read-out: Renal clearance
Outline: (§2)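 Four male beagles in cross-over, single oral doses equal to 200 mg methyldopa, 100 mg iv reference. Voided urine collected through 48 h, heated with HClO4 (99 °C, 15 min) to hydrolyze conjugates, methyldopa measured by HPLC-amperometry. Urinary recovery as % dose; renal clearance as total urinary recovery divided by plasma AUC; mean ± SD.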

[3] = Compound was evaluated for its bioavailability after oral administration (200 mg) to Beagle dogs; format: ADME, organism-based, Canis lupus familiaris; settings: dog, in vivo; outline: as §1
[4] = tested on: Rattus norvegicus; assay: Antihypertensive activity was evaluated in SH rats by measuring initial mean arterial pressure at 0.24 mM/kg dose administered perorally; equivalent to 50 mg/kg of methyldopa; format: functional, Artery; settings: route oral
Outline: (§3)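 Unanesthetized male Wistar-Okamoto spontaneously hypertensive rats (290-350 g, 16-24 weeks), six per group, dosed orally at 0.12, 0.24 or 0.47 mmol/kg, equal to 25, 50 or 100 mg/kg methyldopa; doses based on base weight. Arterial pressure recorded continuously by transducer, mean pressure printed every 1/2 h. Initial pressure and maximum fall recorded, mean ± SE.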

[5] = Compound was evaluated for its bioavailability after intravenous administration (100 mg) to Beagle dogs
[6] = Compound was evaluated for its urinary recovery after intravenous administration (100 mg) to Beagle dogs
[7] = Compound was evaluated for its renal clearance after intravenous administration (100 mg) to Beagle dogs
[8] = tested on: Rattus norvegicus; assay: Antihypertensive activity was evaluated in SH rats by measuring imax reduction in mean arterial pressure at 0.24 mM/kg dose administered perorally; equivalent to 50 mg/kg of methyldopa; format: functional, Artery; settings: route oral; outline: as §3
[9] = Compound was evaluated for its urinary recovery after oral administration (200 mg) to Beagle dogs; format: ADME, organism-based, Canis lupus familiaris; settings: dog, urine, read-out: Activity; outline: as §2
[10] = tested on: Rattus norvegicus; assay: Antihypertensive activity was evaluated in SH rats by measuring max reduction in mean arterial pressure at 0.47 mM/kg dose administered perorally; equivalent to 100 mg/kg of methyldopa; format: functional, Artery; settings: route oral; outline: as §3
[11] = tested on: Rattus norvegicus; assay: Antihypertensive activity was evaluated in SH rats by measuring initial mean arterial pressure at 0.12 mM/kg dose administered perorally; equivalent to 25 mg/kg of methyldopa; format: functional, Artery; settings: route oral; outline: as §3
[12] = tested on: Rattus norvegicus; assay: Antihypertensive activity was evaluated in SH rats by measuring max reduction in mean arterial pressure at 0.24 mM/kg dose administered perorally; equivalent to 50 mg/kg of methyldopa; format: functional, Artery; settings: route oral; outline: as §3
[13] = tested on: Rattus norvegicus; assay: Antihypertensive activity was evaluated in SH rats by measuring initial mean arterial pressure at 0.47 mM/kg dose administered perorally; equivalent to 100 mg/kg of methyldopa; format: functional, Artery; settings: route oral; outline: as §3
[14] = tested on: Rattus norvegicus; assay: Antihypertensive activity was evaluated in SH rats by measuring imax reduction in mean arterial pressure at 0.12 mM/kg dose administered perorally; equivalent to 25 mg/kg of methyldopa; format: functional, Artery; settings: route oral; outline: as §3

SMILES | Activity [1] | CL renal [2] | AUC [3] | Initial mean arterial pressure [4] | AUC [5] | Activity [6] | Renal clearance [7] | Max reduction in mean arterial pressure [8] | dose excreted [9] | Max reduction in mean arterial pressure [10] | Initial mean arterial pressure [11] | Max reduction in mean arterial pressure [12] | Initial mean arterial pressure [13] | Max reduction in mean arterial pressure [14]
C[C@](N)(Cc1ccc(O)c(O)c1)C(=O)O [METHYLDOPA] | 92.1% | 31.9 mL/min | 58300 ng·h/mL | 174 mmHg | 32600 ng·h/mL | 57.7% | 31.8 mL/min | 37 mmHg | 54.2% | – | – | – | – | –
CC(N)(Cc1ccc(O)c(O)c1)C(=O)OCc1oc(=O)oc1C(C)(C)C (stereo not given) | 55.7% | 29.3 mL/min | 37400 ng·h/mL | 172 mmHg | – | – | – | – | 31.4% | 93 mmHg | 182 mmHg | 45 mmHg | 185 mmHg | 24 mmHg
Cc1oc(=O)oc1COC(=O)C(C)(N)Cc1ccc(O)c(O)c1 (stereo not given) | 94.2% | 29.2 mL/min | 61700 ng·h/mL | 172 mmHg | – | – | – | – | 53.2% | 52 mmHg | 180 mmHg | 38 mmHg | 164 mmHg | 29 mmHg
CC(OC(=O)C(C)(C)C)OC(=O)C(C)(N)Cc1ccc(O)c(O)c1.Cl (stereo not given) | – | – | – | 181 mmHg | – | – | – | – | – | 83 mmHg | 181 mmHg | 60 mmHg | 179 mmHg | 23 mmHg
